Key:
MDCK [1] = test: Cytotoxicity against Influenza A virus subtype H3N2 infected MDCK cells by trypan blue exclusion method; assay type: cell-based, Canis lupus familiaris; details: dog
Vero [2] = test: Cytotoxicity against Reovirus 1 infected african green monkey Vero cells by trypan blue exclusion method; assay type: cell-based; details: chlorocebus sabaeus, vero
Method in brief: (§1)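 Uninfected confluent cultures were run in parallel with the infected cultures. Medium was replaced by 1 ml maintenance medium with serial compound concentrations; cell controls received no compound. Cultures were incubated at 37 °C. After 2 and 7 days, compound was withdrawn and viability was determined by trypan blue exclusion.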

Influenza A virus [3] = test: Antiviral activity against Influenza A virus H1N1 infected in MDCK cells assessed as protection from virus-induced cytopathogenicity after 6 to 7 days by MTT assay; assay type: functional, organism-based
MDCK [4] = test: Cytotoxicity against Influenza A virus subtype H1N1 infected MDCK cells by trypan blue exclusion method; assay type: cell-based, Canis lupus familiaris; details: dog
Coxsackievirus B4 [5] = test: Antiviral activity against Human coxsackievirus B4 infected in african green monkey Vero cells assessed as protection from virus-induced cytopathogenicity after 2 days by MTT assay; assay type: functional, organism-based; details: Enterovirus B, 48 h
HEL [6] = test: Cytotoxicity against VSV infected HEL cells by trypan blue exclusion method; assay type: cell-based; details: human, hel; method in brief: as §1
[7] = Cytotoxicity against Feline coronavirus infected cat CRFK cells by trypan blue exclusion method; assay type: cell-based, Felis catus; details: crfk; method in brief: as §1
Vero [8] = test: Cytotoxicity against PIV 3 infected african green monkey Vero cells by trypan blue exclusion method; assay type: cell-based; details: chlorocebus sabaeus, vero; method in brief: as §1
Vero [9] = test: Cytotoxicity against Human coxsackievirus B4 infected african green monkey Vero cells by trypan blue exclusion method; assay type: cell-based; details: chlorocebus sabaeus, vero; method in brief: as §1
Vero [10] = test: Cytotoxicity against Punta Toro virus infected african green monkey Vero cells by trypan blue exclusion method; assay type: cell-based; details: chlorocebus sabaeus, vero; method in brief: as §1
[11] = tested on: Mammalian orthoreovirus 1; test: Antiviral activity against Reovirus 1 infected in african green monkey Vero cells assessed as protection from virus-induced cytopathogenicity after 6 to 7 days by MTT assay; assay type: functional, organism-based; details: Mammalian orthoreovirus 1, Vero
Human alphaherpesvirus 1 [12] = test: Antiviral activity against acyclovir-sensitive Herpes simplex virus 1 KOS infected in HEL cells assessed as protection from virus-induced cytopathogenicity after 2 to 3 days by MTT assay; assay type: functional, organism-based; details: Human alphaherpesvirus 1, KOS
Influenza B virus = test: Antiviral activity against Influenza B virus infected in MDCK cells assessed as protection from virus-induced cytopathogenicity after 6 to 7 days by MTT assay; assay type: functional, organism-based
Vero [13] = test: Cytotoxicity against Sindbis virus infected african green monkey Vero cells by trypan blue exclusion method; assay type: cell-based; details: chlorocebus sabaeus, vero; method in brief: as §1
HeLa [14] = test: Cytotoxicity against Respiratory syncytial virus infected human HeLa cells by trypan blue exclusion method; assay type: cell-based; details: hela; method in brief: as §1
HEL [15] = test: Cytotoxicity against Vaccinia virus infected HEL cells by trypan blue exclusion method; assay type: cell-based; details: human, hel; method in brief: as §1
Feline coronavirus = test: Antiviral activity against Feline coronavirus infected in cat CRFK cells assessed as protection from virus-induced cytopathogenicity by MTT assay; assay type: functional, organism-based; details: Alphacoronavirus 1, CRFK
[16] = Cytotoxicity against HIV2 ROD infected human MT4 cells by MTT assay; assay type: cell-based; details: MT4 cells infected with HIV-2 ROD
Method in brief: (§2)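 MT-4 cells (3 × 10^4 per well) were cultured in microdilution trays with various concentrations of compound, then incubated 5 days at 37 °C, and viable cell number was read by MTT.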

[17] = tested on: Human immunodeficiency virus 2; test: Antiviral activity against HIV2 ROD infected in human MT4 cells assessed as protection from virus-induced cytopathogenicity after 5 days by MTT assay; assay type: functional, organism-based; details: Human immunodeficiency virus 2, ISOLATE ROD, MT4, 120 h
Method in brief: (§3)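 MT-4 cells at 3 × 10^4 per well were infected with HIV (IIIB or ROD) at 50% cell culture infective doses. Graded compound concentrations were added immediately after infection. Plates were incubated for 5 days at 37 °C and viable cells were counted by MTT.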

Coxsackievirus B4 [18] = test: Antiviral activity against Human coxsackievirus B4 infected in human HeLa cells assessed as protection from virus-induced cytopathogenicity after 2 days by MTT assay; assay type: functional, organism-based; details: Enterovirus B, 48 h
Influenza A virus [19] = test: Antiviral activity against Influenza A virus H3N2 infected in MDCK cells assessed as protection from virus-induced cytopathogenicity after 6 to 7 days by MTT assay; assay type: functional, organism-based
Felid alphaherpesvirus 1 = test: Antiviral activity against Feline herpesvirus infected in cat CRFK cells assessed as protection from virus-induced cytopathogenicity by MTT assay; assay type: functional, organism-based; details: Felid alphaherpesvirus 1, CRFK
Human respirovirus 3 = test: Antiviral activity against PIV 3 infected in african green monkey Vero cells assessed as protection from virus-induced cytopathogenicity after 6 to 7 days by MTT assay; assay type: functional, organism-based; details: Human respirovirus 3, Vero
HEL [20] = test: Cytotoxicity against Herpes simplex virus 2 G infected HEL cells by trypan blue exclusion method; assay type: cell-based; details: human, hel; method in brief: as §1
MDCK [21] = test: Cytotoxicity against Influenza B virus infected MDCK cells by trypan blue exclusion method; assay type: cell-based, Canis lupus familiaris; details: dog
[22] = tested on: Respiratory syncytial virus; test: Antiviral activity against Respiratory syncytial virus infected in human HeLa cells assessed as protection from virus-induced cytopathogenicity after 4 days by MTT assay; assay type: functional, organism-based; details: 96 h
[23] = tested on: Vesicular stomatitis virus; test: Antiviral activity against VSV infected in human HeLa cells assessed as protection from virus-induced cytopathogenicity after 1 to 2 days by MTT assay; assay type: functional, organism-based
Sindbis virus = test: Antiviral activity against Sindbis virus infected in african green monkey Vero cells assessed as protection from virus-induced cytopathogenicity after 2 to 3 days by MTT assay; assay type: functional, organism-based
[24] = tested on: Human immunodeficiency virus 1; test: Antiviral activity against HIV1 3B-infected in human MT4 cells assessed as protection from virus-induced cytopathogenicity after 5 days by MTT assay; assay type: functional, organism-based; details: Human immunodeficiency virus 1, 3B, MT4, 120 h; method in brief: as §3
Human alphaherpesvirus 2 = test: Antiviral activity against Herpes simplex virus 2 G infected in HEL cells assessed as protection from virus-induced cytopathogenicity after 2 to 3 days by MTT assay; assay type: functional, organism-based; details: Human alphaherpesvirus 2, strain G
Human alphaherpesvirus 1 [25] = test: Antiviral activity against Herpes simplex virus 1 KOS infected in HEL cells assessed as protection from virus-induced cytopathogenicity after 2 to 3 days by MTT assay; assay type: functional, organism-based; details: Human alphaherpesvirus 1, KOS
Punta Toro virus = test: Antiviral activity against Punta Toro virus infected in african green monkey Vero cells assessed as protection from virus-induced cytopathogenicity by MTT assay; assay type: functional, organism-based
HEL [26] = test: Cytotoxicity against Herpes simplex virus 1 KOS infected HEL cells by trypan blue exclusion method; assay type: cell-based; details: human, hel; method in brief: as §1
[27] = Cytotoxicity against Feline herpesvirus infected cat CRFK cells by trypan blue exclusion method; assay type: cell-based, Felis catus; details: crfk; method in brief: as §1
[28] = tested on: Vesicular stomatitis virus; test: Antiviral activity against VSV infected in HEL cells assessed as protection from virus-induced cytopathogenicity after 1 to 2 days by MTT assay; assay type: functional, organism-based
[29] = Selectivity index, ratio of CC50 for HIV2 ROD infected human MT4 cells to IC50 for […] ROD; assay type: functional
HEL [30] = test: Cytotoxicity against acyclovir-sensitive Herpes simplex virus 1 KOS infected HEL cells by trypan blue exclusion method; assay type: cell-based; details: human; method in brief: as §1
[31] = Cytotoxicity against HIV1 3B-infected human MT4 cells by MTT assay; assay type: cell-based; details: MT4 cells infected with HIV-1 3B; method in brief: as §2
HeLa [32] = test: Cytotoxicity against Human coxsackievirus B4 infected human HeLa cells by trypan blue exclusion method; assay type: cell-based; details: hela; method in brief: as §1
HeLa [33] = test: Cytotoxicity against VSV infected human HeLa cells by trypan blue exclusion method; assay type: cell-based; details: hela; method in brief: as §1

COc1cc(/C=C/C(=O)CC(=O)/C=C/c2ccc(OCCOC(=O)CCC(NC(=O)c3ccc(NCc4cnc5nc(N)[nH]c(=O)c5n4)cc3)C(=O)O)c(OC)c2)ccc1O (stereo not given)
CC50 (MDCK [1]): > 0.119 µM | CC50 (Vero [2]): > 0.119 µM | EC50 (Influenza A virus [3]): > 0.119 µM | CC50 (MDCK [4]): > 0.119 µM | EC50 (Coxsackievirus B4 [5]): > 0.119 µM | CC50 (HEL [6]): > 0.119 µM | CC50 [7]: > 0.119 µM | CC50 (Vero [8]): > 0.119 µM | CC50 (Vero [9]): > 0.119 µM | CC50 (Vero [10]): > 0.119 µM | EC50 [11]: > 0.119 µM | EC50 (Human alphaherpesvirus 1 [12]): > 0.119 µM | EC50 (Influenza B virus): > 0.119 µM | CC50 (Vero [13]): > 0.119 µM | CC50 (HeLa [14]): > 0.119 µM | CC50 (HEL [15]): > 0.119 µM | EC50 (Feline coronavirus): 0.078 µM | CC50 [16]: > 0.069 µM | IC50 [17]: 0.069 µM | EC50 (Coxsackievirus B4 [18]): > 0.119 µM | EC50 (Influenza A virus [19]): > 0.119 µM | EC50 (Felid alphaherpesvirus 1): 0.105 µM | EC50 (Human respirovirus 3): > 0.119 µM | CC50 (HEL [20]): > 0.119 µM | CC50 (MDCK [21]): > 0.119 µM | EC50 [22]: > 0.119 µM | EC50 [23]: > 0.119 µM | EC50 (Sindbis virus): > 0.119 µM | IC50 [24]: 0.063 µM | EC50 (Human alphaherpesvirus 2): > 0.119 µM | EC50 (Human alphaherpesvirus 1 [25]): > 0.119 µM | EC50 (Punta Toro virus): > 0.119 µM | CC50 (HEL [26]): > 0.119 µM | CC50 [27]: > 0.119 µM | EC50 [28]: > 0.119 µM | Ratio CC50/IC50 [29]: <1 | CC50 (HEL [30]): > 0.119 µM | CC50 [31]: > 0.063 µM | CC50 (HeLa [32]): > 0.119 µM | CC50 (HeLa [33]): > 0.119 µM
